Data as given in article PMC3685407 (Neuropharmacology, 2013).
Like-named read-outs stand apart in the source and are kept apart here.

Assays:
[1] = test system: L-dopa-induced AIMs in 6-OHDA lesioned rats; assay: L-dopa-induced AIMs in rats with severe unilateral 6-OHDA lesion; assay type: in vivo, rat; conditions: for AIM subtypes significantly affected by nAChR compounds: axial, oral, forelimb AIMs; for AIM subtypes significantly affected by nAChR compounds / Decrease in total AIM scores: severe dopaminergic lesion; for Decrease in total AIM scores: maximal decrease over the treatment periods, L-dopa 6 or 8 mg/kg plus benserazide 15 mg/kg sc; for Reduction in L-dopa-induced AIMs: range over the series, rats with severe nigrostriatal damage; for Total AIMs score: summary table, L-dopa 6 or 8 mg/kg plus benserazide, group not stated
muscle nAChRs = muscle nAChRs (Homo sapiens, UniProt P02708+P07510+Q07001); assay: biochemical; assay type: binding
human α3β4 nAChRs = human α3β4 nAChRs (Homo sapiens, UniProt P30926+P32297); assay: Competition membrane binding
[2] = test system: ^3H-dopamine release from rat striatal synaptosomes; conditions: read-out: EC50 for 3H-dopamine release; rat striatum; ref Zwart et al., 2008; cited from earlier work
human α7 nAChRs = human α7 nAChRs (Homo sapiens, UniProt P36544); assay: biochemical; assay type: binding
[3] = test system: forelimb use asymmetry in 6-OHDA lesioned rats; assay: Limb use asymmetry test; assay type: in vivo, rat; conditions: for % Contralateral limb use, nAChR compound: 5 min period, mean ± S.E.M of 5–9 rats
Summary of the method: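 Unilateral intracranial 6-OHDA lesions in rats (230–250 g). Forelimb use was rated over 5 min, once before and once 60 min after sc L-dopa plus benserazide (8.0 or 6.0 mg/kg plus 15 mg/kg, depending on study). The read-out was % contralateral limb use. Test compound was given by minipump or sc injection. In one study, testing was 4 wk after L-dopa treatment began.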

[4] = test system: L-dopa-induced AIMs in parkinsonian rats; conditions: cited from earlier work
[5] = test system: L-dopa-induced AIMs in 6-OHDA lesioned rats; conditions: cited from earlier work
[6] = test system: L-dopa-induced dyskinesias in Parkinson’s disease patients; conditions: small clinical trial, ref http://www.neuraltus.com/pages/news.html; cited from earlier work
[7] = rats with severe dopaminergic lesions, ref Bordia et al., 2010

human α7 nAChRs, sequence (P36544 23-502): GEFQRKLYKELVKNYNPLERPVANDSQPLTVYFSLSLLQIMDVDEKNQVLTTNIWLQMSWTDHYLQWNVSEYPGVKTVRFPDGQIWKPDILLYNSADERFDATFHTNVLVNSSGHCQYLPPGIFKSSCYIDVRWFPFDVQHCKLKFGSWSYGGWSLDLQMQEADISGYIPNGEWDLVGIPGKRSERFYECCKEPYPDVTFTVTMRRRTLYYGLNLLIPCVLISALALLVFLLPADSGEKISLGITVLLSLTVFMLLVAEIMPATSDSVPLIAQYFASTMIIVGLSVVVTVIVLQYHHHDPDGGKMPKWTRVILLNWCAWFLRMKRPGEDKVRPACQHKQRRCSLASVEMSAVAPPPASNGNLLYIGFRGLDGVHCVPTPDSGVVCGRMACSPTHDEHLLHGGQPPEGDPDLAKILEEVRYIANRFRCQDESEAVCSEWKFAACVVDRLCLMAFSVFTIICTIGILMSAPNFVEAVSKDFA
muscle nAChRs, sequence (P07510 23-517): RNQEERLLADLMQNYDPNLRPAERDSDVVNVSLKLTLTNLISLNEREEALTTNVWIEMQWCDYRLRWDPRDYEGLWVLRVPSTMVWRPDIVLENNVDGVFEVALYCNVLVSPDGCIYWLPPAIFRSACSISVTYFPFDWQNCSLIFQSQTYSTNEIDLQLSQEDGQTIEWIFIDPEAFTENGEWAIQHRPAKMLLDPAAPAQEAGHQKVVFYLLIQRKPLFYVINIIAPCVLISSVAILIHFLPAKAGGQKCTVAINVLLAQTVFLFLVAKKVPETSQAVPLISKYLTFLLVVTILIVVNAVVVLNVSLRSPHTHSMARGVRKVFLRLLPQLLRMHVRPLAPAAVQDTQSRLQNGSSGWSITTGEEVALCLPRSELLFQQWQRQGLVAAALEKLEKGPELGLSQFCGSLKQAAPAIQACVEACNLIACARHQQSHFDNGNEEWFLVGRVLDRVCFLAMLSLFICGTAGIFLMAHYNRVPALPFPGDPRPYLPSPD
muscle nAChRs, sequence (Q07001 22-517): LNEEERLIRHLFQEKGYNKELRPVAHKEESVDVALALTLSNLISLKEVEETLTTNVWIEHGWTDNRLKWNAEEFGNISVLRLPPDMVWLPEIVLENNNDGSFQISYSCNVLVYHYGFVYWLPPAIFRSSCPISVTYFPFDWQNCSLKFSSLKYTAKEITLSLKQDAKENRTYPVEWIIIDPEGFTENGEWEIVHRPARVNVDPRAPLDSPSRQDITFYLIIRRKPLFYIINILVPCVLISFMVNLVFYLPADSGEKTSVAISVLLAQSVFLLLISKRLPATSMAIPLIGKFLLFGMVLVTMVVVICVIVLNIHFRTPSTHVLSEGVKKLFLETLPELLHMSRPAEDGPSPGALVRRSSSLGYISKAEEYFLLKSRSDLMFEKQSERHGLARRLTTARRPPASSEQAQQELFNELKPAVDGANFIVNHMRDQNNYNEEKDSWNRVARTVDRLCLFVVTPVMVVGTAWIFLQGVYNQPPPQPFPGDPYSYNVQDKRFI
muscle nAChRs, sequence (P11230 24-501, further chain): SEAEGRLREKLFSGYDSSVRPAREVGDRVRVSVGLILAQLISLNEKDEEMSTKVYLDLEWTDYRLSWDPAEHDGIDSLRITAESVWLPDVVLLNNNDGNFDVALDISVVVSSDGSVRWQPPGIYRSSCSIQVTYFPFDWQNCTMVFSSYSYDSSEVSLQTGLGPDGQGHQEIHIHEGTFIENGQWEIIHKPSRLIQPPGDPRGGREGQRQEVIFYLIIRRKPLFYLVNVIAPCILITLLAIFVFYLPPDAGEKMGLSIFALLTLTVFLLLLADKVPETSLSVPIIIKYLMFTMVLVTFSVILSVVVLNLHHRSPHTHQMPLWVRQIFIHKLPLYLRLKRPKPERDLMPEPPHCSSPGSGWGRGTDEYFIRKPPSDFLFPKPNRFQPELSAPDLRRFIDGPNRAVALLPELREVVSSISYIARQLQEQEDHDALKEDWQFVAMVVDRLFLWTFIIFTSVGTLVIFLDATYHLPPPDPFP
muscle nAChRs, sequence (P02708 21-457): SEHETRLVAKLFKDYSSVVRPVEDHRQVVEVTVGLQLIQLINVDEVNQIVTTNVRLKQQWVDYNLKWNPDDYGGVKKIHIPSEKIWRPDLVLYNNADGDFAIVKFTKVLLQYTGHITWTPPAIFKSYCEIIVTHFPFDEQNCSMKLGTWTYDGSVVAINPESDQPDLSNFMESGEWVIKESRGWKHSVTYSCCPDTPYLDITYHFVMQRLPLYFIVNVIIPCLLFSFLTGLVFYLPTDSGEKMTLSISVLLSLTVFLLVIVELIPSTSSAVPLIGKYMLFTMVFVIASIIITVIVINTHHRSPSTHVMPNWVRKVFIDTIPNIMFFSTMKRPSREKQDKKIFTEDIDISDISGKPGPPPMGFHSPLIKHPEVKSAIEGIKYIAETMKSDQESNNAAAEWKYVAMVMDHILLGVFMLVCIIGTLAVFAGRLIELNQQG
human α3β4 nAChRs, sequence (P32297 32-505): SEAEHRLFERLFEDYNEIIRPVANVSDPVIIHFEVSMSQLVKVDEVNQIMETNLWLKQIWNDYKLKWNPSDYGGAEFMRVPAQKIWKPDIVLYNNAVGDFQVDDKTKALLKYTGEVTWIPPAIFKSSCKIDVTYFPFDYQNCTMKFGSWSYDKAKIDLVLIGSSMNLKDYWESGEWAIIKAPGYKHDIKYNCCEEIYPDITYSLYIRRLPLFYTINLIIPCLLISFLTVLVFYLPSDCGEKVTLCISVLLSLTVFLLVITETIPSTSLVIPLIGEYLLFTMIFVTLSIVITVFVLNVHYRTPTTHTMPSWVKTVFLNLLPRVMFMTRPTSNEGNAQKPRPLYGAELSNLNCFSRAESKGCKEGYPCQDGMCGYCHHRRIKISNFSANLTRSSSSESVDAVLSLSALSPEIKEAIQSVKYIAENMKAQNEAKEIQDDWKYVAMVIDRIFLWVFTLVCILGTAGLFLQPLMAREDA
human α3β4 nAChRs, sequence (P30926 22-498): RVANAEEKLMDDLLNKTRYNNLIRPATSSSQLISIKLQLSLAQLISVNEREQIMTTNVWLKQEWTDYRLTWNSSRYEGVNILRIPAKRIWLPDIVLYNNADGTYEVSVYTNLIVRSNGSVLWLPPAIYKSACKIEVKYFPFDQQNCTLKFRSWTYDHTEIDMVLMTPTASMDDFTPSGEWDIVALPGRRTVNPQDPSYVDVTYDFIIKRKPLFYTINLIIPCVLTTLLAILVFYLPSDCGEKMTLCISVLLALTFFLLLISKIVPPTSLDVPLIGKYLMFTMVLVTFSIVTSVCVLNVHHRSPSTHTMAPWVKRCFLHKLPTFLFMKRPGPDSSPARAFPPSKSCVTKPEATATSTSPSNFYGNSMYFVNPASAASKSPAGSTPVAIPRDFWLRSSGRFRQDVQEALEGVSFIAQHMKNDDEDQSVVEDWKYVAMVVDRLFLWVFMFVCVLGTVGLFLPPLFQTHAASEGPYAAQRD

## OCCCCC#Cc1cncc(OC[C@@H]2CCN2)c1 [Sazetidine, 6-(5-(((S)-azetidin-2-yl)methoxy)pyridine-3-yl)hex-5-yn-1-ol]
[1]; 0.5 mg/kg sc twice daily, L-dopa 8 mg/kg plus benserazide
  Effect on L-dopa-induced AIMs: no effect
[1]; 1.0 mg/kg sc twice daily, L-dopa 8 mg/kg plus benserazide, P < 0.05
  Effect on L-dopa-induced AIMs: decline in total, oral and forelimb AIMs
[1]; 2.0 mg/kg sc twice daily, compared with 1.0 mg/kg dose, data not shown
  Effect on L-dopa-induced AIMs: Results were similar
[1]
  AIM subtypes significantly affected by nAChR compounds: Oral = forelimb
  Decrease in total AIM scores: 23%
  Reduction in L-dopa-induced AIMs: 23–32%
  Total AIMs score: ~75
Muscle nAChRs
  Ki: 180 ± 84 nM
Human α3β4 nAChRs
  Ki: 30 ± 2 nM
[2]
  EC50: 1 nM
Human α7 nAChRs
  Ki: 3.3 µM

## CN[C@@H](C)C/C=C/c1cncc(OC)c1 [TC-2696]
[1]; 1.0 mg/kg/d via minipump, L-dopa 8 mg/kg plus benserazide 15 mg/kg sc
  Effect on L-dopa-induced AIMs: fewer total L-dopa-induced AIMs
[1]; […] via minipump, L-dopa 8 mg/kg plus benserazide
  Effect on L-dopa-induced AIMs: results similar to those at the 1.0 mg/kg/d dose of the compound, except for a significant decline in forelimb AIMs
[1]
  AIM subtypes significantly affected by nAChR compounds: Axial > forelimb
  Decrease in total AIM scores: 30%
  Reduction in L-dopa-induced AIMs: 23–32%
  Total AIMs score: ~75
[3]; OFF L-dopa (before L-dopa)
  % Contralateral limb use, nAChR compound: 3.27 ± 1.5%
[3]; ON L-dopa (60 min after L-dopa)
  % Contralateral limb use, nAChR compound: 35.6 ± 13.1%
[3]; result in words
  Effect on parkinsonism (forepaw asymmetry test): no significant effect
Human α7 nAChRs; read-out: Ki α7 nAChRs, membrane binding, 3H-epibatidine, average ± SEM
  Ki: 85 µM

## CNC1(C)C2CCC(C2)C1(C)C (stereo not shown) [mecamylamine]
[4]; parkinsonian rats, ref Bordia et al., 2010
  Effect on L-dopa-induced AIMs: attenuated AIMs

## c1cncc(OC[C@@H]2CCN2)c1 [A85380]
[4]; 6-OHDA lesioned rats, ref Huang et al., 2011b
  Effect on L-dopa-induced AIMs: reduced L-dopa-induced AIMs

## c1cnc2cc3c(cc2n1)[C@@H]1CNC[C@H]3C1 [Varenicline]
[5]; severely lesioned rats, non-significant, ref Huang et al., 2011b
  Decrease in total AIM scores: 10%
[5]; severely lesioned rats, ref Huang et al., 2011b
  Total AIMs score: ~60

## CN1CCC[C@H]1c1cccnc1 [Nicotine]
Muscle nAChRs
  Ki: 3500 nM
[5]; [7]
  AIM subtypes significantly affected by nAChR compounds: Oral = forelimb
  Decrease in total AIM scores: 35%
  Total AIMs score: ~75
[6]
  Effect on L-dopa-induced dyskinesias: reduced several components of L-dopa-induced dyskinesias
[4]; study ended at this time, ref Bordia et al., 2008, Bordia et al., 2010
  Persistence of the effect on L-dopa-induced AIMs with treatment: at least 4 months
